T1: Squalene synthase (Rattus norvegicus, UniProt Q02769)
T1 sequence (Q02769 whole entry): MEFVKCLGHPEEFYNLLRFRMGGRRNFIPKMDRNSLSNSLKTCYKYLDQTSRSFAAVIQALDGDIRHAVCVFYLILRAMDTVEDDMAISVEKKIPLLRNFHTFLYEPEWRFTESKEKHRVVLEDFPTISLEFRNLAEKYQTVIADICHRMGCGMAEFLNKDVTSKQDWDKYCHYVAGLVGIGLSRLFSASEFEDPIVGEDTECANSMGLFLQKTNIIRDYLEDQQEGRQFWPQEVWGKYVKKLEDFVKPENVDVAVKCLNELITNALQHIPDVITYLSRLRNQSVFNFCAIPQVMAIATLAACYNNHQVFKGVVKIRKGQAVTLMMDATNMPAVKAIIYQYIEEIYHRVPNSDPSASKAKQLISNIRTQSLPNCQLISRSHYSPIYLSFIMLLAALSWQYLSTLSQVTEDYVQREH


Columns and labels:
[1] = species on record: Homo sapiens; assay: Compound was tested for the inhibition of cholesterol biosynthesis from [14C]- acetate in freshly isolated from human skin fibroblasts; inactive at 300 uM; assay type: functional, organism-based
[2] = species on record: Rattus norvegicus; assay: Compound was tested for the inhibition of cholesterol biosynthesis from [14C]- acetate in freshly isolated rat hepatocytes; assay type: functional; conditions: Hepatocyte, read-out: I50
[3] = molecular target: T1, Squalene synthase; assay: Inhibitory activity against liver microsomal Squalene synthase; conditions: read-out: I50
[4] = species on record: Homo sapiens; assay: Compound was tested for the inhibition of cholesterol biosynthesis from [14C]- acetate in freshly isolated from human skin fibroblasts; inactive at 100 uM; assay type: functional, organism-based
[5] = species on record: Rattus norvegicus; assay: Compound was tested for the inhibition of cholesterol biosynthesis from [14C]- acetate in freshly isolated rat hepatocytes; inactive at 200 uM; assay type: functional; conditions: hepatocyte
[6] = molecular target: T1, Squalene synthase; assay: Inhibitory activity against microsomal squalene synthase
[7] = species on record: Homo sapiens; assay: Compound was tested for the inhibition of cholesterol biosynthesis from [14C]- acetate in freshly isolated from human skin fibroblasts; inactive at 15 uM; assay type: functional, organism-based
[8] = species on record: Homo sapiens; assay: Compound was tested for the inhibition of cholesterol biosynthesis from [14C]- acetate in freshly isolated from human skin fibroblasts; assay type: functional, organism-based; conditions: read-out: I50
[9] = species on record: Homo sapiens; assay: Compound was tested for the inhibition of cholesterol biosynthesis from [14C]- acetate in freshly isolated from human skin fibroblasts; inactive at 30 uM; assay type: functional
[10] = compound: CC(C)=CCC/C(C)=C/CC/C(C)=C/COP(=O)(O)OP(=O)(O)O; assay: Competitive inhibitory activity against microsomal Squalene synthase
In short: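 Rat microsomal enzyme; inhibitor at 0, 2.5, 10 and 30 μM against FPP varied from 5 to 50 μM, with NADPH held saturating at 0.9 mM. Inhibition type and Ki were taken from double-reciprocal (Lineweaver-Burk) plots of the kinetic data.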

| Molecule | IC50 [3] [µM] | IC50 [2] [µM] | other results |
| --- | --- | --- | --- |
| CC(C)=CCC/C(C)=C/CC/C(C)=C/CCCP(=O)([O-])C(=O)[O-].[Na+].[Na+] | 31.8 | 30 | I50 [1]: Inactive |
| CC(C)=CCC/C(C)=C/CC/C(C)=C/CCC[PH](=O)O | 197 | – | – |
| CC(C)=CCC/C(C)=C/CC/C(C)=C/CCP(=O)(O)CP(=O)(O)O | – | – | I50 [4]: Inactive; I50 [5]: Inactive; Ki [6]: 10 µM |
| CC(C)=CCC/C(C)=C/CC/C(C)=C/CCP(=O)([O-])C(=O)[O-].[Na+].[Na+] | 100 | 5.7 | I50 [9]: Inactive |
| CC(C)=CCC/C(C)=C/CC/C(C)=C/CCP(=O)([O-])CC(=O)[O-].[K+].[K+] | – | 71 | I50 [4]: Inactive |
| Squalene synthase (Rattus norvegicus), Q02769 (protein) MEFVKCLGHPEEFYNLLRFRMGGRRNFIPKMDRNSLSNSLKTCYKYLDQTSRSFAAVIQALDGDIRHAVCVFYLILRAMDTVEDDMAISVEKKIPLLRNFHTFLYEPEWRFTESKEKHRVVLEDFPTISLEFRNLAEKYQTVIADICHRMGCGMAEFLNKDVTSKQDWDKYCHYVAGLVGIGLSRLFSASEFEDPIVGEDTECANSMGLFLQKTNIIRDYLEDQQEGRQFWPQEVWGKYVKKLEDFVKPENVDVAVKCLNELITNALQHIPDVITYLSRLRNQSVFNFCAIPQVMAIATLAACYNNHQVFKGVVKIRKGQAVTLMMDATNMPAVKAIIYQYIEEIYHRVPNSDPSASKAKQLISNIRTQSLPNCQLISRSHYSPIYLSFIMLLAALSWQYLSTLSQVTEDYVQREH | – | – | Km [10]: 12.7 µM |

Continued, in another order:

| IC50 [3] [µM] | Molecule | IC50 [2] [µM] | other results |
| --- | --- | --- | --- |
| 8.7 | CC(C)=CCC/C(C)=C/CC/C(C)=C/CCOP(=O)([O-])C(=O)[O-].[Na+].[Na+] | 6 | I50 [7]: Inactive |
| 106 | CCOC(=O)P(=O)(O)OCC/C=C(\C)CC/C=C(\C)CCC=C(C)C | 9 | IC50 [8]: 12 µM |
| 112 | CCOC(=O)P(=O)(O)CCC/C=C(\C)CC/C=C(\C)CCC=C(C)C | 24 | IC50 [8]: 2.2 µM |
| 86 | CC(C)=CCC/C(C)=C/CC/C(C)=C/COP(=O)(O)CC(=O)O | 273 | – |
| 41.6 | CC(C)=CCC/C(C)=C/CC/C(C)=C/CCCOP(=O)(O)C(=O)O | – | – |
